From ChEMBL document CHEMBL1152418, “Synthesis, antiviral activity and molecular modeling of oxoquinoline derivatives” (Bioorg Med Chem, 2009)
pEC50: −log10 of the molar value.

Legend:
[1] = Selectivity index, ratio of CC50 for human PBMC cells to EC50 for HIV1; format: toxicity, cell-based; conditions: read-out: Ratio CC50/EC50
Summary of the method: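 Ratio of PBMC CC50 to anti-HIV-1 EC50. Both were measured in PHA-activated, IL-2-maintained PBMCs. For EC50, cells were infected with Ba-L isolate (R5-tropic, subtype B), plated at 2 × 10⁵ cells/well in triplicate and treated with various concentrations for 7 days at 37 °C, 5% CO2. Supernatant p24 was measured by capture ELISA against untreated infected cells. CC50 came from XTT viability.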

[2] = tested on: Human immunodeficiency virus 1; test: Inhibition of HIV1 viral replication infected in human PBMC cells assessed as viral p24Ag concentration after 7 days postinfection by ELISA; format: functional, organism-based; conditions: Human immunodeficiency virus 1, PBMC, 168 h
Summary of the method: (§1)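 HIV-1 Ba-L (R5-tropic, subtype B) grown in PHA-activated donor PBMCs. PBMCs stimulated 2–3 days with 5 μg/mL PHA, then kept with 5 U/mL IL-2. Cells plated at 2 × 10⁵/well in triplicate with a range of compound concentrations. After 7 days at 37 °C, 5% CO₂, supernatant p24 measured by capture ELISA. EC₅₀ derived against untreated infected cells.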

[3] = tested on: Human immunodeficiency virus 1; test: Inhibition of HIV1 viral replication infected in human PBMC cells assessed as viral p24Ag concentration after 7 days postinfection by ELISA relative to untreated control; format: functional; summary of the method: as §1
[4] = Cytotoxicity against human PBMC by XTT assay; format: cell-based; conditions: PBMC (peripheral blood mononuclear cells)
Summary of the method: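 PBMCs held in RPMI 1640 with 10% heat-inactivated FBS, penicillin, streptomycin, 2 mM glutamine and 10 mM HEPES. Activated with 5 µg/mL PHA for 2–3 days, then kept with 5 U/mL IL-2. Cells exposed to a range of concentrations. Viability read by XTT, OD 450 nm 2 h after addition. CC50 is the concentration giving 50% viability loss versus untreated controls.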

Q: With `CCOC(=O)c1cn(COCCO)c2ccc(F)cc2c1=O` as the compound, how does the selectivity ratio [1] read?
A: 18

Q: What about the pEC50 [2] of the same compound?
A: 4.08

Q: What about the “inhibition (INH)” value [3] of the same compound?
A: 30%

Q: And the CC50 [4]?
A: 1500 µM

Q: What does the source list for `CCOC(=O)c1cn(COCCO)c2ccc(Cl)cc2c1=O`?
A: selectivity ratio [1]: 36; pEC50 [2]: 4.30; inhibition (INH) [3]: 45%; CC50 [4]: 1800 µM

Q: With `O=C(NCc1ccccc1)c1cn(COCCO)c2ccc(Cl)cc2c1=O` as the compound, how does the selectivity ratio [1] read?
A: 711

Q: What about the pEC50 [2] of the same compound?
A: 5.35

Q: What about the “inhibition (INH)” value [3] of the same compound?
A: 98%

Q: What about the CC50 [4] of the same compound?
A: 3200 µM

Q: With `CCOC(=O)c1cn(Cc2ccccc2)c2ccc(Cl)cc2c1=O` as the compound, how does the selectivity ratio [1] read?
A: 18

Q: What about the pEC50 [2] of the same compound?
A: 3.98

Q: And the “inhibition (INH)” value [3]?
A: 24%

Q: What about the CC50 [4] of the same compound?
A: 1840 µM

Q: Which selectivity ratio [1] does the source give for `O=C(NCc1ccccc1)c1c[nH]c2ccc(Cl)cc2c1=O` here?
A: 26

Q: And the pEC50 [2]?
A: 4.28

Q: What about the “inhibition (INH)” value [3] of the same compound?
A: 47%

Q: What about the CC50 [4] of the same compound?
A: 1400 µM

Q: Which selectivity ratio [1] does the source give for `NNC(=O)c1cn(COCCO)c2ccc(Cl)cc2c1=O` here?
A: 960

Q: And the pEC50 [2]?
A: 5.60

Q: And the “inhibition (INH)” value [3]?
A: 99%

Q: And the CC50 [4]?
A: 2400 µM

Q: For `O=C(NCc1ccccc1)c1cn(COCCO)c2ccc(F)cc2c1=O`, which selectivity ratio [1] is on record?
A: 1000

Q: And the pEC50 [2]?
A: 5.55

Q: What about the “inhibition (INH)” value [3] of the same compound?
A: 90%

Q: What about the CC50 [4] of the same compound?
A: 2800 µM

Q: Which results are given for `NNC(=O)c1c[nH]c2ccc(Cl)cc2c1=O`?
A: selectivity ratio [1]: 14; pEC50 [2]: 4.07; inhibition (INH) [3]: 29%; CC50 [4]: 1230 µM

Q: Which selectivity ratio [1] does the source give for `O=C(O)c1cn([C@@H]2O[C@H](CO)[C@@H](O)[C@H]2O)c2ccc(Cl)cc2c1=O` here?
A: 1130

Q: What about the pEC50 [2] of the same compound?
A: 5.82

Q: And the “inhibition (INH)” value [3]?
A: 99%

Q: What about the CC50 [4] of the same compound?
A: 1700 µM

Q: What does the source list for `NNC(=O)c1cn(COCCO)c2ccc(F)cc2c1=O`?
A: selectivity ratio [1]: 275; pEC50 [2]: 5.48; inhibition (INH) [3]: 96%; CC50 [4]: 909 µM

Q: What does the source list for `O=C(O)c1cn(Cc2ccccc2)c2ccc(Cl)cc2c1=O`?
A: selectivity ratio [1]: 22; pEC50 [2]: 4.07; inhibition (INH) [3]: 29%; CC50 [4]: 1890 µM

Q: With `CCOC(=O)c1c[nH]c2ccc(Cl)cc2c1=O` as the compound, how does the selectivity ratio [1] read?
A: 39

Q: What about the pEC50 [2] of the same compound?
A: 4.37

Q: And the “inhibition (INH)” value [3]?
A: 58%

Q: What about the CC50 [4] of the same compound?
A: 1660 µM

Q: Which results are given for `Cc1cn([C@H]2C[C@H](N=[N+]=[N-])[C@@H](CO)O2)c(=O)[nH]c1=O` [ZIDOVUDINE]?
A: selectivity ratio [1]: 2520; pEC50 [2]: 7.30; inhibition (INH) [3]: 94%; CC50 [4]: 126 µM
